Source: ChEMBL document CHEMBL2040818, “Synthesis and in vitro evaluation of novel tetrazole embedded 1,3,5-trisubstituted pyrazoline derivatives as Entamoeba histolytica growth inhibitors” (Eur J Med Chem, 2012)

What was measured:
[1] = Selectivity index, ratio of IC50 for human HepG2 cells to IC50 for Entamoeba histolytica HM1:IMSS
[2] = Cytotoxicity against human HepG2 cells assessed as cell viability at 100 uM after 48 hrs by MTT assay; format: cell-based; settings: read-out: Activity
Summary of the method: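 HepG2 grown in DMEM, 10% heat-inactivated FBS, antibiotics, 37 °C, 5% CO2; 1.2 × 10^4 cells/well pre-grown 48 h, then exposed to compounds (3.13–100 µM; DMSO stocks diluted in medium) for 48 h at 37 °C; MTT read-out at 570 nm, reference 655 nm; viability as % of untreated control; triplicate, repeated thrice.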

Entamoeba histolytica = assay: Antiamoebic activity against Entamoeba histolytica HM1:IMSS after 72 hrs by microdilution method; format: functional, organism-based; settings: HM-1:IMSS
HepG2 = assay: Cytotoxicity against human HepG2 cells after 48 hrs by MTT assay; settings: HepG2, 48 h
[3] = Cytotoxicity against human HepG2 cells assessed as cell viability at 50 to 100 uM after 48 hrs by MTT assay
in vitro [4] = settings: human, HepG2 cells
in vitro [5] = settings: human, HepG2 cells; remark: listed apart in the source

Row | SMILES | Ratio IC50 [1] | viability at 48 h, 100 µM [2] [%] | IC50 (Entamoeba histolytica) [µM] | IC50 (HepG2) [µM] | viability at 48 h, 100 µM [3] [%] | viability at 48 h, 3.13 µM (in vitro [4]) [%] | viability at 48 h, 25 µM (in vitro [5]) [%]
1 | COc1ccc(-c2nnnn2CC(=O)N2N=C(c3ccccc3)CC2c2ccc(OC)cc2)cc1 (configuration not stated) | >86.2 | ≥ 68 | 1.16 | > 100 | – | – | –
2 | COc1ccc(/C=C/C(=O)c2ccccc2)cc1 [4-METHOXY CHALCONE] | >16.86 | – | 5.93 | > 100 | 40 | 95 | 72
3 | COc1ccc(-c2nnnn2CC(=O)N2N=C(c3ccc(Cl)cc3)CC2c2ccc(OC)cc2)cc1 (configuration not stated) | >38.02 | – | 2.63 | > 100 | 40 | 95 | 72
4 | O=C(/C=C/c1ccc(Cl)cc1)c1ccccc1 [4-CHLORO CHALCONE] | 13.27 | – | 7.32 | 97.2 | 40 | 95 | 72
5 | Cc1ccc(/C=C/C(=O)c2ccc(C)cc2)cc1 [4,4'-DIMETHYLCHALCONE] | – | – | 4.19 | > 100 | 40 | 95 | 72
6 | Cc1ccc(/C=C/C(=O)c2ccc(Cl)cc2)cc1 | 17.4 | – | 5.32 | 92.6 | 40 | 95 | 72
7 | COc1ccc(-c2nnnn2CC(=O)N2N=C(c3ccccc3)CC2c2ccccc2)cc1 (configuration not stated) | 16.03 | – | 5.32 | 85.3 | 40 | 95 | 72
8 | Cc1ccc(C(=O)/C=C/c2ccccc2)cc1 | >20.7 | – | 4.83 | > 100 | 40 | 95 | 72
9 | COc1ccc(-c2nnnn2CC(=O)N2N=C(c3ccccc3)CC2c2ccc([N+](=O)[O-])cc2)cc1 (configuration not stated) | 21.68 | – | 3.68 | 79.8 | 40 | 95 | 72
10 | O=C(/C=C/c1ccc([N+](=O)[O-])cc1)c1ccccc1 | 10.74 | – | 6.02 | 64.7 | 40 | 95 | 72
11 | COc1ccc(-c2nnnn2CC(=O)N2N=C(c3ccccc3)CC2c2ccc(Cl)cc2)cc1 (configuration not stated) | 26.62 | – | 3.02 | 80.4 | 40 | 95 | 72
12 | COc1ccc(-c2nnnn2CC(=O)N2N=C(c3ccc(Cl)cc3)CC2c2ccc([N+](=O)[O-])cc2)cc1 (configuration not stated) | 17.68 | – | 4.89 | 86.5 | 40 | 95 | 72
13 | COc1ccc(/C=C/C(=O)c2ccc(Cl)cc2)cc1 | 19.05 | – | 5.1 | 97.2 | 40 | 95 | 72
14 | COc1ccc(-c2nnnn2CC(=O)N2N=C(c3ccc(Cl)cc3)CC2c2ccccc2)cc1 (configuration not stated) | 28.76 | – | 3.15 | 90.6 | 40 | 95 | 72
15 | O=C(/C=C/c1ccc([N+](=O)[O-])cc1)c1ccc(Cl)cc1 | 6.5 | – | 6.18 | 40.2 | 40 | 95 | 72
16 | COc1ccc(/C=C/C(=O)c2ccc(C)cc2)cc1 | >21.01 | – | 4.76 | > 100 | 40 | 95 | 72

Row | SMILES | Ratio IC50 [1] | viability at 48 h, 100 µM [2] [%] | IC50 (Entamoeba histolytica) [µM] | IC50 (HepG2) [µM] | viability at 48 h, 100 µM [3] [%] | viability at 48 h, 3.13 µM (in vitro [4]) [%] | viability at 48 h, 25 µM (in vitro [5]) [%]
17 | Cc1ccc(/C=C/C(=O)c2ccccc2)cc1 | – | – | 4.38 | – | – | – | –
18 | COc1ccc(-c2nnnn2CC(=O)N2N=C(c3ccc(C)cc3)CC2c2ccc(Cl)cc2)cc1 (configuration not stated) | 34.5 | – | 2.84 | 98 | 40 | 95 | 72
19 | O=C(/C=C/c1ccc(Cl)cc1)c1ccc(Cl)cc1 [4',4-DICHLOROCHALCONE] | 14.13 | – | 5.86 | 82.8 | 40 | 95 | 72
20 | COc1ccc(-c2nnnn2CC(=O)N2N=C(c3ccc(C)cc3)CC2c2ccc(OC)cc2)cc1 (configuration not stated) | >92.59 | ≥ 68 | 1.08 | > 100 | – | – | –
21 | Cc1ncc([N+](=O)[O-])n1CCO [METRONIDAZOLE] | >55.55 | – | – | > 100 | – | 95 | –
22 | O=C(/C=C/c1ccccc1)c1ccc(Cl)cc1 | 13.6 | – | 6.96 | 94.7 | 40 | 95 | 72
23 | COc1ccc(-c2nnnn2CC(=O)N2N=C(c3ccc(Cl)cc3)CC2c2ccc(C)cc2)cc1 (configuration not stated) | 31.28 | – | 2.96 | 92.6 | 40 | 95 | 72
24 | COc1ccc(-c2nnnn2CC(=O)N2N=C(c3ccc(C)cc3)CC2c2ccccc2)cc1 (configuration not stated) | >83.33 | ≥ 68 | 1.2 | > 100 | – | – | –
25 | COc1ccc(-c2nnnn2CC(=O)N2N=C(c3ccc(C)cc3)CC2c2ccc(C)cc2)cc1 (configuration not stated) | >116.27 | ≥ 68 | 0.86 | > 100 | – | – | –
26 | Cc1ccc(C(=O)/C=C/c2ccc([N+](=O)[O-])cc2)cc1 | 16.85 | – | 5.08 | 85.6 | 40 | 95 | 72
27 | COc1ccc(-c2nnnn2CC(=O)N2N=C(c3ccccc3)CC2c2ccc(C)cc2)cc1 (configuration not stated) | >78.12 | ≥ 68 | 1.28 | > 100 | – | – | –
28 | O=C(/C=C/c1ccccc1)c1ccccc1 [CHALCONE] | >7.78 | – | 12.9 | > 100 | 40 | 95 | 72
29 | COc1ccc(-c2nnnn2CC(=O)N2N=C(c3ccc(C)cc3)CC2c2ccc([N+](=O)[O-])cc2)cc1 (configuration not stated) | >38.02 | – | 2.63 | > 100 | 40 | 95 | 72
30 | Cc1ccc(C(=O)/C=C/c2ccc(Cl)cc2)cc1 | 14.21 | – | 5.22 | 74.2 | 40 | 95 | 72
31 | COc1ccc(-c2nnnn2CC(=O)N2N=C(c3ccc(Cl)cc3)CC2c2ccc(Cl)cc2)cc1 (configuration not stated) | 17.26 | – | 4.65 | 80.3 | 40 | 95 | 72
